According to ChEMBL document CHEMBL1157589, “Antifungal 3,5-disubstituted furanones: From 5-acyloxymethyl to 5-alkylidene derivatives” (Bioorg Med Chem, 2010):
Values after ≈ are worked out from the molar mass of the structure shown.

Key:
[1] = tested on: Trichosporon beigelii; experiment: Antifungal activity against Trichosporon beigelii 1188 after 48 hrs by microdilution method; type: functional; conditions: Trichosporon beigelii, 1188, 48 h
Procedure, shortened: (§1)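 Yeasts held on Sabouraud dextrose agar. MIC by NCCLS M27-A broth microdilution in RPMI 1640 with L-glutamine, buffered with 0.165 M MOPS to pH 7.0. Compounds in DMSO (≤2% final), twofold dilutions 500–0.48. Final inoculum 5 × 10³ ± 0.2 cfu mL⁻¹. Incubated at 35 °C; absorbance at 540 nm read at 24 and 48 h. MIC is 80% growth inhibition versus control; run twice in duplicate.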

[2] = tested on: Pichia kudriavzevii; experiment: Antifungal activity against Candida krusei ATCC 6258 after 24 hrs by microdilution method; type: functional; conditions: ATCC 6258, 24 h; procedure, shortened: as §1
[3] = tested on: Trichophyton mentagrophytes; experiment: Antifungal activity against Trichophyton mentagrophytes 445 after 72 hrs by microdilution method; type: functional; conditions: Trichophyton mentagrophytes, 445, 72 h
Procedure, shortened: (§2)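 Dermatophyte held on Sabouraud dextrose agar. M27-A microdilution in MOPS-buffered (0.165 M, pH 7.0) RPMI 1640 with L-glutamine. DMSO ≤2% final; twofold dilutions 500–0.48. Inoculum 5 × 10³ ± 0.2 cfu mL⁻¹ final. Incubated at 35 °C; MIC read visually at 72 and 120 h as 80% inhibition of control growth; determined twice in duplicate.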

[4] = tested on: Candida albicans; experiment: Antifungal activity against Candida albicans ATCC 44859 after 24 hrs by microdilution method; type: functional; conditions: ATCC 44859, 24 h; procedure, shortened: as §1
[5] = tested on: HeLa S3; experiment: Cytostatic activity against human HeLaS3 cells after 48 hrs by XTT assay
[6] = tested on: Aspergillus fumigatus; experiment: Antifungal activity against Aspergillus fumigatus 231 after 24 hrs by microdilution method; type: functional; conditions: Aspergillus fumigatus, 231, 24 h
Procedure, shortened: (§3)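 Filamentous strains held on Sabouraud dextrose agar. NCCLS M27-A broth microdilution in RPMI 1640 with L-glutamine and 0.165 M MOPS, pH 7.0. DMSO diluent ≤2% final; twofold dilutions 500–0.48. Inoculum 5 × 10³ ± 0.2 cfu mL⁻¹ final.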

[7] = tested on: Aspergillus fumigatus; experiment: Antifungal activity against Aspergillus fumigatus 231 after 48 hrs by microdilution method; type: functional; conditions: Aspergillus fumigatus, 231, 48 h; procedure, shortened: as §3
[8] = tested on: Candida albicans; experiment: Antifungal activity against Candida albicans ATCC 90028 after 24 hrs by microdilution method; type: functional; conditions: ATCC 90028, 24 h; procedure, shortened: as §1
[9] = tested on: Trichophyton mentagrophytes; experiment: Antifungal activity against Trichophyton mentagrophytes 445 after 120 hrs by microdilution method; type: functional; conditions: Trichophyton mentagrophytes, 445, 120 h; procedure, shortened: as §2
[10] = tested on: Trichosporon beigelii; experiment: Antifungal activity against Trichosporon beigelii 1188 after 24 hrs by microdilution method; type: functional; conditions: Trichosporon beigelii, 1188, 24 h; procedure, shortened: as §1
[11] = tested on: Candida tropicalis; experiment: Antifungal activity against Candida tropicalis 156 after 48 hrs by microdilution method; type: functional; conditions: Candida tropicalis, 156, 48 h; procedure, shortened: as §1
[12] = tested on: Clavispora lusitaniae; experiment: Antifungal activity against Candida lusitaniae 2446/I after 48 hrs by microdilution method; type: functional; procedure, shortened: as §1
[13] = tested on: Pichia kudriavzevii; experiment: Antifungal activity against Candida krusei E28 after 24 hrs by microdilution method; type: functional; conditions: E28, 24 h; procedure, shortened: as §1
[14] = tested on: Clavispora lusitaniae; experiment: Antifungal activity against Candida lusitaniae 2446/I after 24 hrs by microdilution method; type: functional; procedure, shortened: as §1
[15] = tested on: Nakaseomyces glabratus; experiment: Antifungal activity against Candida glabrata 20/I after 48 hrs by microdilution method; type: functional; procedure, shortened: as §1
[16] = tested on: Lichtheimia corymbifera; experiment: Antifungal activity against Absidia corymbifera 272 after 48 hrs by microdilution method; type: functional; conditions: Lichtheimia corymbifera, 272, 48 h; procedure, shortened: as §3
[17] = tested on: Candida parapsilosis; experiment: Antifungal activity against Candida parapsilosis ATCC 22019 after 24 hrs by microdilution method; type: functional; conditions: Lodderomyces parapsilosis, ATCC 22019, 24 h; procedure, shortened: as §1
[18] = tested on: Lichtheimia corymbifera; experiment: Antifungal activity against Absidia corymbifera 272 after 24 hrs by microdilution method; type: functional; conditions: Lichtheimia corymbifera, 272, 24 h; procedure, shortened: as §3
[19] = tested on: Candida tropicalis; experiment: Antifungal activity against Candida tropicalis 156 after 24 hrs by microdilution method; type: functional; conditions: Candida tropicalis, 156, 24 h; procedure, shortened: as §1
[20] = tested on: Nakaseomyces glabratus; experiment: Antifungal activity against Candida glabrata 20/I after 24 hrs by microdilution method; type: functional; procedure, shortened: as §1
[21] = tested on: CCRF-CEM; experiment: Cytostatic activity against human CCRF-CEM cells after 72 hrs by XTT assay; type: functional, cell-based
Procedure, shortened: (§4)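 Leukemia cells (L1210 ATCC CCL 219, CCRF-CEM ATCC CCL 119, HL-60 ATCC CCL 240) grown in 24-well plates in RPMI 1640 with fetal calf serum. Growth assessed 72 h after drug addition. Viability measured by XTT spectrophotometric assay; potency given as IC50.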

[22] = tested on: Candida albicans; experiment: Antifungal activity against Candida albicans ATCC 44859 after 48 hrs by microdilution method; type: functional; conditions: ATCC 44859, 48 h; procedure, shortened: as §1
[23] = tested on: Candida parapsilosis; experiment: Antifungal activity against Candida parapsilosis ATCC 22019 after 48 hrs by microdilution method; type: functional; conditions: Lodderomyces parapsilosis, ATCC 22019, 48 h; procedure, shortened: as §1
[24] = tested on: HL-60; experiment: Cytostatic activity against human HL60 cells after 72 hrs by XTT assay; type: functional, cell-based; conditions: hl-60; procedure, shortened: as §4
[25] = tested on: Pichia kudriavzevii; experiment: Antifungal activity against Candida krusei E28 after 48 hrs by microdilution method; type: functional; conditions: E28, 48 h; procedure, shortened: as §1
[26] = tested on: L1210; experiment: Cytostatic activity against mouse L1210 cells after 72 hrs by XTT assay; type: functional, cell-based; procedure, shortened: as §4
[27] = tested on: Candida albicans; experiment: Antifungal activity against Candida albicans ATCC 90028 after 48 hrs by microdilution method; type: functional; conditions: ATCC 90028, 48 h; procedure, shortened: as §1
[28] = tested on: Pichia kudriavzevii; experiment: Antifungal activity against Candida krusei ATCC 6258 after 48 hrs by microdilution method; type: functional; conditions: ATCC 6258, 48 h; procedure, shortened: as §1

| SMILES | MIC80 [1] | MIC80 [2] | MIC80 [3] | MIC80 [4] | MIC80 [6] | MIC80 [7] | MIC80 [8] | MIC80 [9] | MIC80 [10] | MIC80 [11] | MIC80 [12] | MIC80 [13] | MIC80 [14] | MIC80 [15] | MIC80 [16] | MIC80 [17] | MIC80 [18] | MIC80 [19] | MIC80 [20] | MIC80 [22] | further results |
| --- | --- | --- | --- | --- | --- | --- | --- | --- | --- | --- | --- | --- | --- | --- | --- | --- | --- | --- | --- | --- | --- |
| O=C1OCC=C1c1ccc(Br)cc1 | 500 µM (≈ 120 µg/mL) | 250 µM (≈ 59.8 µg/mL) | 250 µM (≈ 59.8 µg/mL) | 250 µM (≈ 59.8 µg/mL) | 250 µM (≈ 59.8 µg/mL) | 500 µM (≈ 120 µg/mL) | 500 µM (≈ 120 µg/mL) | 250 µM (≈ 59.8 µg/mL) | 250 µM (≈ 59.8 µg/mL) | 500 µM (≈ 120 µg/mL) | 500 µM (≈ 120 µg/mL) | 250 µM (≈ 59.8 µg/mL) | 500 µM (≈ 120 µg/mL) | 500 µM (≈ 120 µg/mL) | 500 µM (≈ 120 µg/mL) | 250 µM (≈ 59.8 µg/mL) | 500 µM (≈ 120 µg/mL) | 250 µM (≈ 59.8 µg/mL) | 500 µM (≈ 120 µg/mL) | 250 µM (≈ 59.8 µg/mL) | IC50 ([5]; hela s3): Not Active; IC50 ([21]; ccrf-cem): Not Active; MIC80 [23]: 500 µM (≈ 120 µg/mL); IC50 [24]: Not Active; MIC80 [25]: 500 µM (≈ 120 µg/mL); IC50 ([26]; l1210): Not Active; MIC80 [27]: 500 µM (≈ 120 µg/mL); MIC80 [28]: 500 µM (≈ 120 µg/mL) |
| C/C=C1/C=C(c2ccc(Br)cc2)C(=O)O1 | > 500 µM | > 500 µM | 31.2 µM (≈ 8.28 µg/mL) | 250 µM (≈ 66.3 µg/mL) | > 500 µM | > 500 µM | > 500 µM | 31.2 µM (≈ 8.28 µg/mL) | > 500 µM | > 500 µM | > 500 µM | > 500 µM | > 500 µM | > 500 µM | > 500 µM | > 500 µM | > 500 µM | > 500 µM | > 500 µM | > 500 µM | IC50 ([5]; hela s3): Not Active; IC50 ([21]; ccrf-cem): Not Active; MIC80 [23]: > 500 µM; IC50 [24]: Not Active; MIC80 [25]: > 500 µM; IC50 ([26]; l1210): Not Active; MIC80 [27]: > 500 µM; MIC80 [28]: > 500 µM |
| O=C1O/C(=C\CO)C=C1c1ccc(Br)cc1 | 62.5 µM (≈ 17.6 µg/mL) | 15.6 µM (≈ 4.39 µg/mL) | 7.81 µM (≈ 2.2 µg/mL) | 1.95 µM (≈ 0.548 µg/mL) | 7.81 µM (≈ 2.2 µg/mL) | 15.6 µM (≈ 4.39 µg/mL) | 7.81 µM (≈ 2.2 µg/mL) | 7.81 µM (≈ 2.2 µg/mL) | 31.2 µM (≈ 8.78 µg/mL) | 31.2 µM (≈ 8.78 µg/mL) | 15.6 µM (≈ 4.39 µg/mL) | 31.2 µM (≈ 8.78 µg/mL) | 7.81 µM (≈ 2.2 µg/mL) | 62.5 µM (≈ 17.6 µg/mL) | 15.6 µM (≈ 4.39 µg/mL) | 31.2 µM (≈ 8.78 µg/mL) | 15.6 µM (≈ 4.39 µg/mL) | 15.6 µM (≈ 4.39 µg/mL) | 15.6 µM (≈ 4.39 µg/mL) | 7.81 µM (≈ 2.2 µg/mL) | IC50 ([5]; Homo sapiens, HeLa S3, 48 h, read-out: IC50): 3.06 µM; IC50 ([21]; Homo sapiens, CCRF-CEM, 72 h, read-out: IC50): 2.07 µM; MIC80 [23]: 62.5 µM (≈ 17.6 µg/mL); IC50 [24]: Not Active; MIC80 [25]: 62.5 µM (≈ 17.6 µg/mL); IC50 ([26]; Mus musculus, L1210, 72 h, read-out: IC50): 7.71 µM; MIC80 [27]: 15.6 µM (≈ 4.39 µg/mL); MIC80 [28]: 31.2 µM (≈ 8.78 µg/mL) |
